Data published in ChEMBL document CHEMBL1124060, “2-Ethynylbenzenealkanamines. A new class of calcium entry blockers” (1988).

How the values were obtained:
Type in all cases: functional
[1] = species on record: Cavia porcellus; assay: Concentration needed to elicit a 75% increase beyond control in coronary flow in ''Langendorff'', guinea pig heart (in vitro)
Summary of the method: (§1)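 Isolated Langendorff-perfused guinea pig hearts infused with a range of drug concentrations; force (g), rate (beats/min) and coronary flow (mL/min) recorded. A linear regression of percent-control flow gives C175, the micromolar concentration raising flow to 175% of control, reported only if within the tested range. Raw data analysed by paired t tests.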

[2] = species on record: Cavia porcellus; assay: Concentration needed to achieve a 75% increase in coronary blood flow in 'Langendorff', guinea pig heart (in vitro negative inotropic activity); summary of the method: as §1
[3] = species on record: Cavia porcellus; assay: Concentration needed to achieve a 75% increase in coronary blood flow in 'Langendorff', guinea pig heart (in vitro Negative inotropic potency); summary of the method: as §1
[4] = test system: Rattus norvegicus; assay: Ability to lower blood pressure in the spontaneously hypertensive rat (SHR) at 1 mg/kg (p.o.); conditions: route oral
Summary of the method: (§2)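 Spontaneously hypertensive rats dosed orally at the stated dose; read-out is the maximum fall in blood pressure (mmHg), with significance shown as P.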

[5] = test system: Rattus norvegicus; assay: Ability to lower blood pressure in the spontaneously hypertensive rat (SHR) at 10 mg/kg (p.o.); conditions: route oral; summary of the method: as §2
[6] = species on record: Oryctolagus cuniculus; assay: In vitro inhibition of development of isometric tension, in response to norepinephrine (NE, 10 uM) in rabbit aorta expressed as percent change from control
Summary of the method: (§3)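 Test compounds at 10 μM; tension and calcium influx each expressed as % change from control, measured against KCl ([…]) or NE (10 μM) stimulus.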

[7] = species on record: Oryctolagus cuniculus; assay: In vitro inhibition of development of isometric tension, in response to KCl (60 uM) in rabbit aorta expressed as percent change from control; summary of the method: as §3
[8] = species on record: Oryctolagus cuniculus; assay: Inhibition of [Ca2+] influx in response to a stimulus of KCL (60 uM) expressed as percent change from control; summary of the method: as §3
[9] = species on record: Oryctolagus cuniculus; assay: Inhibition of [Ca2+] influx in response to a stimulus of norepinephrine (NE, 10 uM) expressed as percent change from control; summary of the method: as §3
[10] = test system: Rattus norvegicus; assay: Ability to lower blood pressure in the spontaneously hypertensive rat (SHR) at 100 mg/kg (p.o.); conditions: route oral
Summary of the method: (§4)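 Spontaneously hypertensive rats were given a single oral dose of the compound. The read-out was the maximum fall in blood pressure, in mmHg, after that dose. A P value for significance was reported with each value.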

[11] = test system: Rattus norvegicus; assay: Ability to lower blood pressure in the spontaneously hypertensive rat (SHR) at 29 mg/kg (p.o.); conditions: route oral; summary of the method: as §4

| SMILES | C175 [1] [µM] | Contractile force, % of control [2] [%] | P (Ei) [3] | Max fall in blood pressure [4] [mmHg] | Max fall in blood pressure [5] [mmHg] | Change [6] [%] | Change [7] [%] | Change [8] [%] | Change [9] [%] | Max fall in blood pressure [10] [mmHg] | Max fall in blood pressure [11] [mmHg] |
| --- | --- | --- | --- | --- | --- | --- | --- | --- | --- | --- | --- |
| COc1ccc(C#Cc2ccccc2)c(CC(C)N(C)CCc2ccc(OC)c(OC)c2)c1 (stereo not drawn) | 0.025 | 70 | <0.05 | 53 | – | – | – | – | – | – | – |
| COc1cc(CCNC(C)Cc2cc(OC)ccc2C#Cc2ccccc2)cc(OC)c1 (stereo not drawn) | 0.00075 | 120 | 0.026 | – | 36 | -13 | -15 | -42 | -23 | – | – |
| COc1ccc(C#Cc2ccccc2)c(CC(C)N(C)CCc2ccc(Cl)c(Cl)c2)c1 (stereo not drawn) | 0.004 | 90 | >0.5 | 67 | – | – | – | – | – | – | – |
| COc1ccc(C#Cc2ccccc2)c(CCCN(C)CCc2ccc(OC)c(OC)c2)c1 | 3 | 85 | <0.05 | – | – | – | – | – | – | 62 | – |
| CCCCC#Cc1ccc(OC)cc1CCCN(C)CCc1ccc(OC)c(OC)c1 | 0.2 | 100 | >0.5 | – | – | – | – | – | – | 35 | – |
| COc1ccc(C#Cc2ccc([S+](C)[O-])cc2)c(CC(C)N(C)CCc2ccc(OC)c(OC)c2)c1 (stereo not drawn) | 3 | 10 | <0.001 | – | – | – | – | – | – | – | 29 |
